Data taken from ChEMBL document CHEMBL5154815, “A Series of Substituted Bis-Aminotriazines Are Activators of the Natriuretic Peptide Receptor C” (J Med Chem, 2022).
In brackets after ≈: the same amount, converted by molar mass. Activity calls are given as the source filed them. The rule behind the calls is not given here.

Key:
[1] = molecular target: T1, Atrial natriuretic peptide receptor 3 (Mus musculus, UniProt P70180); experiment: Agonist activity at NPRC in wild type mouse mesenteric arteries assessed as vasorelaxation by Organ bath assay; format: tissue-based, Artery
T1 sequence (P70180 whole entry): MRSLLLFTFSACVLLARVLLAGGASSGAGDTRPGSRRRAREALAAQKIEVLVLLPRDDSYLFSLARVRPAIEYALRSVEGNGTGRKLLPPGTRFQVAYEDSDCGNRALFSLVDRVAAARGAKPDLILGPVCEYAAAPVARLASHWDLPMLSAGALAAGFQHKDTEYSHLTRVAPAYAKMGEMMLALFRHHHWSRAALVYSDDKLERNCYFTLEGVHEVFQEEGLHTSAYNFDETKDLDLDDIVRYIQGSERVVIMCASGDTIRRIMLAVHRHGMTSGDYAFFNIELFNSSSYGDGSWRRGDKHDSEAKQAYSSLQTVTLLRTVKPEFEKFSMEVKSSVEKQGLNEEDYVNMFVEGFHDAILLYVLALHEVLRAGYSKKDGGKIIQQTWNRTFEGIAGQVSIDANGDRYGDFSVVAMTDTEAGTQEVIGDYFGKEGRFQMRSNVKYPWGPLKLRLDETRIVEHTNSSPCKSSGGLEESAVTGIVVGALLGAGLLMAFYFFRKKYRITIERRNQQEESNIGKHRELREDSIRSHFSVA

[2] = molecular target: T2, Atrial natriuretic peptide receptor 3 (Rattus norvegicus) (UniProt P41740); experiment: Agonist activity at NPRC in rat aorta assessed as inhibition of cANF4-23 induced vasorelaxation in presence of M372049 by Organ bath assay; format: tissue-based; conditions: filed as agonist
T2 sequence (whole entry): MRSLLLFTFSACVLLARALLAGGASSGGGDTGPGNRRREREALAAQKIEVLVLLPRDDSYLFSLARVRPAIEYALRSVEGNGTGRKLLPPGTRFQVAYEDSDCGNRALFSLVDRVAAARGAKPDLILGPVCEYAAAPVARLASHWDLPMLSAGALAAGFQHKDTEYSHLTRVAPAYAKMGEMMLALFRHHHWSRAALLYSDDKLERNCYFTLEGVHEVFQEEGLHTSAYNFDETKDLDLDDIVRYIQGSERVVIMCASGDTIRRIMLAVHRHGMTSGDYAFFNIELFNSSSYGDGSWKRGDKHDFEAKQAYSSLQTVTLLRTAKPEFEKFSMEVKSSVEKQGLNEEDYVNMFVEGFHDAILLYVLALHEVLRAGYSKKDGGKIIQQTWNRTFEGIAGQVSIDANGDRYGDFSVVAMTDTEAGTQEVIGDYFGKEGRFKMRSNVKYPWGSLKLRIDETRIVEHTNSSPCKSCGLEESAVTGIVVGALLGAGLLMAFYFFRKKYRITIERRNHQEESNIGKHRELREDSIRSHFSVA

[3] = Volume of distribution at steady state in fasted C57BL/6 mouse at 3 mg/kg, iv by LC-MS/MS analysis; format: ADME, organism-based; conditions: in vivo, read-out: Vdss
[4] = Oral bioavailability in fasted C57BL/6 mouse at 10 mg/kg by LC-MS/MS analysis; format: ADME, organism-based; conditions: in vivo
[5] = Solubility of compound in PBS at 10 mM after 3 hrs by UV analysis; conditions: buffer, 10000 µM
[6] = molecular target: T3, Atrial natriuretic peptide receptor 3 (Homo sapiens, UniProt P17342); experiment: Binding affinity to CM5 sensor chip immobilized human NPR-C (27 to 541 residues) assessed as dissociation constant by surface plasmon resonance analysis
T3 sequence (P17342 whole entry): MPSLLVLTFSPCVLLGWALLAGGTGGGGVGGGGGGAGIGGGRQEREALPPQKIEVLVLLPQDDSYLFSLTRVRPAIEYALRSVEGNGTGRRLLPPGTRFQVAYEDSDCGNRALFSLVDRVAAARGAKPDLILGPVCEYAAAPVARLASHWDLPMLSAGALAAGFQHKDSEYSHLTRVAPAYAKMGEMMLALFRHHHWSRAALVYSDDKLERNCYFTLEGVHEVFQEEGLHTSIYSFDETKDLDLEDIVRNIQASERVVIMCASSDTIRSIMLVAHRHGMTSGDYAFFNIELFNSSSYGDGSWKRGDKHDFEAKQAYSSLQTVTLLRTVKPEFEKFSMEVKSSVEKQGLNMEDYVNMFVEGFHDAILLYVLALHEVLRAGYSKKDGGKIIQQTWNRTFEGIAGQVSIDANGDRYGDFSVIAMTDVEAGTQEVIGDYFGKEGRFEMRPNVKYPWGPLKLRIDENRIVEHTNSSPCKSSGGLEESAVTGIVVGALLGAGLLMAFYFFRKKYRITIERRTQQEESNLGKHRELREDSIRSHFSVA

[7] = Stability in Sprague-Dawley rat hepatocytes assessed as clearance per […] at 1 uM after 20 mins by LC-MS/MS analysis; format: ADME, cell-based, Hepatocyte
[8] = molecular target: T1, Atrial natriuretic peptide receptor 3; experiment: Agonist activity at NPRC in knock out mouse mesenteric arteries assessed as vasorelaxation by Organ bath assay; format: tissue-based, Artery
[9] = rat, hepatocytes, 20 min, 1 µM
[10] = molecular target: T2, Atrial natriuretic peptide receptor 3 (Rattus norvegicus); experiment: Agonist activity at NPRC in rat aorta assessed as inhibition of cANF4-23 induced vasorelaxation in presence of osteocrin by Organ bath assay; format: tissue-based; conditions: filed as agonist
[11] = molecular target: T4, Atrial natriuretic peptide receptor 3 (Homo sapiens) (UniProt P17342); experiment: Displacement of Flu-P19 probe from human NPR-C (27 to 541 residues) at 300 uM by fluorescence polarization analysis relative to control
T4 sequence (whole entry): T3 sequence (P17342 whole entry)
Outline: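 Competition fluorescence polarization with NPR-C protein 20 nM and Flu-P19 probe 150 pM (final) in PBS-P with 1% DMSO final; samples were prepared on ice. Primary screen at 300 μM ligand. Read at 485 nm excitation / 520 nm emission. Signal normalized to buffer+probe and protein+probe controls; background blanked with buffer-only PBS-P/1% DMSO.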

Cytochrome P450 1A2 = molecular target: T5, Cytochrome P450 1A2 (Homo sapiens, UniProt P05177); experiment: Inhibition of CYP1A2 in human liver microsomes using phenacetin as substrate preincubated for 10 mins followed by NADPH addition and measured after 10 mins by LC/MS/MS analysis
T5 sequence (P05177 whole entry): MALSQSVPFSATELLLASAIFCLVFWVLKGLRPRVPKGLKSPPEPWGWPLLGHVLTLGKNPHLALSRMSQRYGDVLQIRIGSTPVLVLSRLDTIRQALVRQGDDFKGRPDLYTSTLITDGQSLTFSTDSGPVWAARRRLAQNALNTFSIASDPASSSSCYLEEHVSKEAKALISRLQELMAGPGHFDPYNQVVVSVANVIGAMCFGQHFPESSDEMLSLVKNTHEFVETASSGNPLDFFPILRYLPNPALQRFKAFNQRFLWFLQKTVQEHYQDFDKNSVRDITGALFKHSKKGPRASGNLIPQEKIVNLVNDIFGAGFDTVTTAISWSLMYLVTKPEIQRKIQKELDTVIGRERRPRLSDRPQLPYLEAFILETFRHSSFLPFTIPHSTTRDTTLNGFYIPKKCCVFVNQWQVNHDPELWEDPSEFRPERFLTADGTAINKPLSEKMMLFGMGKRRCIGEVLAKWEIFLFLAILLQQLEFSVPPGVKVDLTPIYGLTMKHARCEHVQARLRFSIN

CC(=O)Nc1ccc(Nc2ncnc(NCCC(=O)OC(C)(C)C)n2)cc1
EC50 [1]: 1.58 µM | Activity [2]: Active | Vd [3]: 1.75 L/kg | F [4]: 43.8% | solubility [5]: 71.17 mg/mL (≈ 191 mM) | Kd [6]: 146 µM | CLH [7]: 11.8 µL/min | EC50 [8]: 10.1 µM | t1/2 [9]: 1.952 h | Activity [10]: Active | Activity [11]: < 17% | IC50 (Cytochrome P450 1A2): > 50 µM
